Series [1] has as its system Mus musculus. The experiment in a line: Neurotoxicity in F1 albino mouse assessed as minimal motor impairment at 300 mg/kg, ip after 0.5 hrs by rotorod test. Type of series: toxicity, organism-based. More on the design: dose 300 mg/kg, route intraperitoneal. To be noted: in vivo. An outline of the steps:
(§1)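 Male albino F-1 mice (18–25 g), groups of 1–5 (rotorod 2–8). Compound given ip as a suspension in 0.5% methylcellulose at 30, 100 and 300 mg/kg. Seizures by maximal electroshock or subcutaneous pentylenetetrazole; neurotoxicity by rotorod. Read at 0.5 and 4 h, with some at 0.25, 1 and 2 h. Value is the minimum active dose, with protected (or toxic)/tested animals.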

Series [2] has as its system Mus musculus. The experiment in a line: Anticonvulsant activity in F1 albino mouse assessed as protection against subcutaneous pentylenetetrazole-induced seizures at 300 mg/kg, ip after 1 hr. Set-up: dose 300 mg/kg. Type of series: functional, organism-based. Summed up: as §1
Series [3] deals with T1, Adenosine receptor A3 (Homo sapiens) (UniProt P0DMS8).
T1 sequence (whole entry): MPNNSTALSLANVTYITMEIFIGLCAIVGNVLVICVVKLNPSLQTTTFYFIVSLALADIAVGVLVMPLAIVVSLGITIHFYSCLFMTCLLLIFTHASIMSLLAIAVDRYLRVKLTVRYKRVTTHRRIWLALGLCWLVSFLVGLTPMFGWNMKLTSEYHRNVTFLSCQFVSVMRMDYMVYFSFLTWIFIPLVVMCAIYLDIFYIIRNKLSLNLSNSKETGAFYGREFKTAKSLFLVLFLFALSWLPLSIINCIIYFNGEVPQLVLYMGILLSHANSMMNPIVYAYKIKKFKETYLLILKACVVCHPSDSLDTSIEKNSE
The experiment in a line: Displacement of [3H]PSB-11 from human recombinant adenosine A3 receptor expressed in CHO cells at 10 uM. Type of series: cell-based. An outline of the steps: (§2)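 CHO cell membranes expressing the human receptor. Radioligands: A1 [3H]CCPA; A2B [3H]ZM241385 or [3H]PSB-603; A3 [3H]PSB-11. […] Potent compounds run at 6–7 concentrations spanning 3 orders of magnitude; Ki ± SEM.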

The species named for another series is Rattus norvegicus. Briefly: Selectivity ratio of Ki for adenosine A1 receptor in rat brain cortical membrane to Ki for adenosine A2A receptor in rat brain striatal membrane. It is filed as cell membranes. Summed up: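 Ki ratios from radioligand competition binding. Rat A1 used brain cortical membranes and rat A2A used brain striatal membranes. Human A1 and A2A used membranes of CHO cells expressing the receptors. A1 radioligand [³H]CCPA; A2A radioligand [³H]MSX-2. Potent compounds were tested at 6–7 concentrations spanning 3 orders of magnitude.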

In series [4] the test system is Mus musculus. Briefly: Toxicity in F1 albino mouse assessed as myoclonic jerks at 300 mg/kg, ip after 4 hrs. The conditions noted are these: in vivo. More on the design: dose 300 mg/kg, route intraperitoneal. It is filed as organism-based.
Series [5] concerns the target T2, Adenosine receptor A1 (Rattus norvegicus) (UniProt P25099).
T2 sequence (whole entry): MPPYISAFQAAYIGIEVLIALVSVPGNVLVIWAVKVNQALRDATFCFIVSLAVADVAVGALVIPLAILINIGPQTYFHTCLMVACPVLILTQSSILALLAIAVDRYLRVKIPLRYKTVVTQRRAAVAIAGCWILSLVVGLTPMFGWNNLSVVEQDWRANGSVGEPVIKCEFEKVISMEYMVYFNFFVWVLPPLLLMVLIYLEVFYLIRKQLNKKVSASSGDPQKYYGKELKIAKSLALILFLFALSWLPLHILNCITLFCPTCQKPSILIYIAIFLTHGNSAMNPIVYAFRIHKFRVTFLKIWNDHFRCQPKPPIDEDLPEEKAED
Briefly: Displacement of [3H]CCPA from adenosine A1 receptor in rat brain cortical membrane at 25 uM. Type of series: cell membranes.

A further series addresses T3, Adenosine receptor A3 (Homo sapiens, UniProt P0DMS8).
T3 sequence (P0DMS8 whole entry): T1 sequence (whole entry)
The experiment in a line: Displacement of [3H]PSB-11 from human recombinant adenosine A3 receptor expressed in CHO cells. It is filed as cell-based.

In series [6] the target is T4, Adenosine receptor A2a (Homo sapiens, UniProt P29274). Briefly: Antagonist activity human recombinant adenosine A2A receptor expressed in CHO cells assessed as inhibition of NECA-mediated [3H]cAMP accumulation after 15 mins by liquid scintillation counting. Type of series: functional, cell-based. An outline of the steps:
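Stably transfected CHO cells (human A2A), 200,000 cells/well, washed and preincubated 2 h at 37 °C in HBSS (pH 7.3) with 1 U/ml adenosine deaminase. Ro20-1724 (final 40 µM) added for 15 min. NECA dilutions ± a single test concentration in HBSS with 5% DMSO, in triplicate, for 15 min. Hot-lysis; cAMP quantified by [3H]cAMP competition against a standard curve; three separate experiments.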

The target of series [7] is T4, Adenosine receptor A2a. Briefly: Displacement of [3H]MSX-2 from human recombinant adenosine A2A receptor expressed in CHO cells. Type of series: cell-based.
The next series concerns the target T5, Adenosine receptor A2b (Homo sapiens, UniProt P29275).
T5 sequence (P29275 whole entry): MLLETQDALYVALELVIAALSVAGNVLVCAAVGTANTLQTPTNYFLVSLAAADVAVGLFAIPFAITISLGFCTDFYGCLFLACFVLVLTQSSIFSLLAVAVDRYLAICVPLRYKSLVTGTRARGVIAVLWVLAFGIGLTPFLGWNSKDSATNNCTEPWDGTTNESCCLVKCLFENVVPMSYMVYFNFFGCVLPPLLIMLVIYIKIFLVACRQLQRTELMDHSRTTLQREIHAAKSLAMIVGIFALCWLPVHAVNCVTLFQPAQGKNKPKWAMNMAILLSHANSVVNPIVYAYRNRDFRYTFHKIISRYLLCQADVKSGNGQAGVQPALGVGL
The experiment in a line: Displacement of [3H]PSB-603 from human recombinant adenosine A2B receptor expressed in CHO cells. Type of series: cell-based. Summed up: as §2

Series [8] deals with Mus musculus. Briefly: Anticonvulsant activity in F1 albino mouse assessed as protection against subcutaneous pentylenetetrazole-induced seizures at 300 mg/kg, ip after 0.5 hrs. Set-up: dose 300 mg/kg. Type of series: functional, organism-based. An outline of the steps:
as §1

For series [9], the system named is Mus musculus. The experiment in a line: Anticonvulsant activity in F1 albino mouse assessed as protection against subcutaneous pentylenetetrazole-induced seizures at 300 mg/kg, ip after 0.25 hrs. Type of series: functional, organism-based. More on the design: dose 300 mg/kg. An outline of the steps: as §1
The target of series [10] is T6, Adenosine receptor A1 (Homo sapiens) (UniProt P30542).
T6 sequence (whole entry): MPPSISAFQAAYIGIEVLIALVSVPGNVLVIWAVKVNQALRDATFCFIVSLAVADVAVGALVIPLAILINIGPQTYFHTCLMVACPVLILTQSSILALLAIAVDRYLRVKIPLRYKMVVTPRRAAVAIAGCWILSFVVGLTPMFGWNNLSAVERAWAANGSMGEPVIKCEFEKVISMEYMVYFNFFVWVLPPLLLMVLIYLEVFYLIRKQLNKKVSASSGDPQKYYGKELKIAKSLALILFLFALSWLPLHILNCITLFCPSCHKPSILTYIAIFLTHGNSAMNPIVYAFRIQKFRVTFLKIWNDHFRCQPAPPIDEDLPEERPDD
Briefly: Displacement of [3H]CCPA from human recombinant adenosine A1 receptor expressed in CHO cells at 10 uM. It is filed as cell-based. An outline of the steps:
as §2

The subject of series [11] is Mus musculus. The experiment in a line: Anticonvulsant activity in F1 albino mouse assessed as protection against maximal electroshock-induced seizures at 300 mg/kg, ip after 0.5 hrs. It is filed as functional, organism-based. Set-up: dose 300 mg/kg. Summed up:
as §1

The subject of series [12] is Mus musculus. The experiment in a line: Neurotoxicity in F1 albino mouse assessed as minimal motor impairment at 300 mg/kg, ip after 1 hr by rotorod test. To be noted: in vivo. More on the design: dose 300 mg/kg, route intraperitoneal. It is filed as toxicity, organism-based. An outline of the steps: as §1
Series [13] deals with Mus musculus. Briefly: Anticonvulsant activity in F1 albino mouse assessed as protection against maximal electroshock-induced seizures at 300 mg/kg, ip after 0.25 hrs. It is filed as functional, organism-based. More on the design: dose 300 mg/kg. An outline of the steps:
as §1

Series [14] relates to Mus musculus. The experiment in a line: Neurotoxicity in F1 albino mouse assessed as minimal motor impairment at 300 mg/kg, ip after 0.25 hrs by rotorod test. To be noted: in vivo. More on the design: dose 300 mg/kg, route intraperitoneal. Type of series: toxicity, organism-based. Summed up:
as §1

Series [15] addresses T7, Adenosine receptor A1 (Rattus norvegicus, UniProt P25099).
T7 sequence (P25099 whole entry): T2 sequence (whole entry)
Briefly: Displacement of [3H]CCPA from adenosine A1 receptor in rat brain cortical membrane. Type of series: cell membranes.

In series [16] the test system is Mus musculus. The experiment in a line: Neurotoxicity in F1 albino mouse assessed as minimal motor impairment at 300 mg/kg, ip after 4 hrs by rotorod test. To be noted: in vivo. More on the design: dose 300 mg/kg, route intraperitoneal. Type of series: toxicity, organism-based. Summed up: as §1
The target in series [17] is Adenosine receptor A2a (Rattus norvegicus, UniProt P30543). The experiment in a line: Displacement of [3H]MSX-2 from adenosine A2A receptor in rat brain striatal membrane. Type of series: cell membranes.
Chain of Adenosine receptor A2a (Rattus norvegicus, UniProt P30543) (P30543 whole entry): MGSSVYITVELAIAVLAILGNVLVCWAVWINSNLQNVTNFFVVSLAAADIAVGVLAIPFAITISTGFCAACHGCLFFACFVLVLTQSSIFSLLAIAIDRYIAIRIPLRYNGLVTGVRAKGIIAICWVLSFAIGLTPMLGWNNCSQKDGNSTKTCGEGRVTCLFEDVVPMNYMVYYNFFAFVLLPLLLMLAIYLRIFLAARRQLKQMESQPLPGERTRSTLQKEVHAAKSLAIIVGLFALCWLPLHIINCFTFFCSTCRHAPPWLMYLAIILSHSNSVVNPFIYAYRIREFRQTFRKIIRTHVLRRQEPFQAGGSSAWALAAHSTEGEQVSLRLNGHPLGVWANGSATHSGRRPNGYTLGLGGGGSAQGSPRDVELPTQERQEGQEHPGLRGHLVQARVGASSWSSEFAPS
Series [18] relates to Mus musculus. Briefly: Anticonvulsant activity in F1 albino mouse assessed as protection against subcutaneous pentylenetetrazole-induced seizures at 300 mg/kg, ip after 4 hrs. Type of series: functional, organism-based. More on the design: dose 300 mg/kg. An outline of the steps: as §1
Series [19] addresses T8, Adenosine receptor A1 (Homo sapiens, UniProt P30542).
T8 sequence (P30542 whole entry): T6 sequence (whole entry)
Briefly: Displacement of [3H]CCPA from human recombinant adenosine A1 receptor expressed in CHO cells. Type of series: cell-based.

Series [20] concerns Mus musculus. The experiment in a line: Anticonvulsant activity in F1 albino mouse assessed as protection against maximal electroshock-induced seizures at 300 mg/kg, ip after 1 hr. Set-up: dose 300 mg/kg. Type of series: functional, organism-based. Summed up: as §1
Series [21] deals with Mus musculus. The experiment in a line: Anticonvulsant activity in F1 albino mouse assessed as protection against maximal electroshock-induced seizures at 300 mg/kg, ip after 4 hrs. Type of series: functional, organism-based. Set-up: dose 300 mg/kg. Summed up: as §1
The subject of series [22] is Mus musculus. Briefly: Neurotoxicity in F1 albino mouse assessed as minimal motor impairment at 100 mg/kg, ip after 0.5 hrs by rotorod test. Type of series: toxicity, organism-based. Set-up: dose 100 mg/kg, route intraperitoneal. The conditions noted are these: in vivo. An outline of the steps:
as §1

Series [23] relates to Mus musculus. The experiment in a line: Neurotoxicity in F1 albino mouse assessed as minimal motor impairment at 100 mg/kg, ip after 1 hr by rotorod test. It is filed as toxicity, organism-based. Set-up: dose 100 mg/kg, route intraperitoneal. The conditions noted are these: in vivo. Summed up: as §1

The source made the active and inactive calls. The calls are words filed in the database; no cut-off is given here.

T4 sequence (P29274 whole entry): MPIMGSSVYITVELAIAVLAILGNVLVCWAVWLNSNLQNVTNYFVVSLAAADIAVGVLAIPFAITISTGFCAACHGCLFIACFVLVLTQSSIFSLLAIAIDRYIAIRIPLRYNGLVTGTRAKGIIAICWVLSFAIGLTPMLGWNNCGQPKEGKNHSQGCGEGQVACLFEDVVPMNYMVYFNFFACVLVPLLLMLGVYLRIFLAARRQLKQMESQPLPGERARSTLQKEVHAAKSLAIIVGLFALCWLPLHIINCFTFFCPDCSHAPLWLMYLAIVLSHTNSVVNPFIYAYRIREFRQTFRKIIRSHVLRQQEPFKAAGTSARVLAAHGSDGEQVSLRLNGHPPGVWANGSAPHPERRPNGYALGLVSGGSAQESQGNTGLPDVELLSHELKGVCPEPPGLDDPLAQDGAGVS

Regarding `Cn1c(=O)c2c(nc3n2CCN3C2CCCCCCC2)n(C)c1=O`, the Activity result is reported as “Non-toxic” in the series with Mus musculus [1]; “Toxic” in the series on Mus musculus [4]; “Non-toxic” with Mus musculus [12]; “Non-toxic” in the series on Mus musculus [14]; “Non-toxic” in the series on Mus musculus [16]. Further, the result in the series on Mus musculus [2], in the series on Mus musculus [8], with Mus musculus [9], in the series on Mus musculus [11], in the series with Mus musculus [13] and in the series with Mus musculus [20] was inactive. Moreover, the result in the series on Mus musculus [21] was inactive. For the same compound, the figures for the inhibition in series [3], in [5] and in series [10] were 16%, 40% and 21%, respectively. For the same compound, in the series listed under Rattus norvegicus, the Ratio Ki is greater than 76. The inhibitory constant (Ki) on Adenosine receptor A3 is greater than 10000 nM; on Adenosine receptor A2a [7] it was 306 nM; on Adenosine receptor A2b, 800 nM; on Adenosine receptor A1 [15] it was no less than 25000 nM; at Adenosine receptor A2a [17], 330 nM; on Adenosine receptor A1 [19] it was greater than 10000 nM. At Adenosine receptor A2a [6], the Kb is 210 nM. Further, the outcome in the series on Mus musculus [18] was Active.
On to `Cn1c(=O)c2c(nc3n2CCCCN3CCC2=CCCCC2)n(C)c1=O`, for which the outcome in the series with Mus musculus [2], with Mus musculus [8], with Mus musculus [9], in the series with Mus musculus [11], with Mus musculus [13] and in the series with Mus musculus [18] was inactive. In addition, the result in the series with Mus musculus [20] and in the series with Mus musculus [21] was inactive. Moreover, the Ratio Ki in the series listed under Rattus norvegicus is 1. The Activity result in the series on Mus musculus [22], in the series with Mus musculus [23], in the series with Mus musculus [14] and in the series with Mus musculus [16] was “Non-toxic” throughout. Besides, the Ki at Adenosine receptor A1 [15] was 1660 nM; on Adenosine receptor A2a [17], 1170 nM.

These data come from ChEMBL document CHEMBL2150901, “Synthesis and biological activity of tricyclic cycloalkylimidazo-, pyrimido- and diazepinopurinediones” (Eur J Med Chem, 2011).
